How the values were obtained:
RAW264.7 cells [1] = assay: cAMP and CREB phosphorylation in RAW264.7 cells; type: cell-based, murine; conditions: for effect on arctigenin-induced phosphorylation of CREB: 10 μM with arctigenin 100 μM
Summary of the method: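 RAW264.7 cells were exposed to test compound for 15 min under LPS (1 μg/mL) induction, or at 100 μM alongside H89 (10 μM) and/or forskolin (10 μM). Lysates were BCA-normalised and run on 10% SDS-PAGE and nitrocellulose, probed overnight at 4 °C, and detected by chemiluminescence. Intracellular cAMP was measured in 0.1 M HCl lysates by direct ELISA. Mean ± SEM, n = 3.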

PDE4D catalytic domain = PDE4D catalytic domain (Homo sapiens, UniProt Q08499); assay: PDEs enzyme assay; type: biochemical
Chain of PDE4D catalytic domain (Q08499 386-715 limits assumed): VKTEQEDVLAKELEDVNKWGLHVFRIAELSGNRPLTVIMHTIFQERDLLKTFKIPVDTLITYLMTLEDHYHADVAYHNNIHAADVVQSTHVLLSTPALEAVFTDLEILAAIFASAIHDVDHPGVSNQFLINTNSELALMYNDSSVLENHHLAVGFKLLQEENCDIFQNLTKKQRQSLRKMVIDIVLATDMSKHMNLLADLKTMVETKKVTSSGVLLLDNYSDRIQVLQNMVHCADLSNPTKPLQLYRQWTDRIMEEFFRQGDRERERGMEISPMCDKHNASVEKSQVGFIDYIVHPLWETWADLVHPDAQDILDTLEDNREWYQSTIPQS
Summary of the method: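 Purified PDE4D catalytic domain. Activity was read as hydrolysis of [³H]-cAMP to [³H]-AMP by scintillation proximity assay.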

PDK1 = molecular target: T1, PDK1 (Homo sapiens, UniProt O15530); assay: PDK1 kinase assay; type: biochemical; conditions: compared with GSK2334470
T1 sequence (O15530 1-556): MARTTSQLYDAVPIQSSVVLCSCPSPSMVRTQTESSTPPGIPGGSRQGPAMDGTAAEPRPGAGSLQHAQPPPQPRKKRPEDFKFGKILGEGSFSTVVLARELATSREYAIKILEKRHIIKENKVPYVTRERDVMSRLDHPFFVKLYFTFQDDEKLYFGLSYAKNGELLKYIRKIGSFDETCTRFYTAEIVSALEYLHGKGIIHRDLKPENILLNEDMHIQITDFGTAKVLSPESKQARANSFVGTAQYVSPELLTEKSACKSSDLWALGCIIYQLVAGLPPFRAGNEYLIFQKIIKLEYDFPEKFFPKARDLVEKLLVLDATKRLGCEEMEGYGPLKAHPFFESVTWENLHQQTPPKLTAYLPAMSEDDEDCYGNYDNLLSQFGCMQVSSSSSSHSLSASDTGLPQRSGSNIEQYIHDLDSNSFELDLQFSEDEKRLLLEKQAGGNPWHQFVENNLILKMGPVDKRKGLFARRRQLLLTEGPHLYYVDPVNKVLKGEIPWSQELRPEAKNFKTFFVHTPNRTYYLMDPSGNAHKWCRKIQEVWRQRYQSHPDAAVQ

[2] = system: LPS-stimulated human PBMCs; assay: LPS-induced TNF-α production in human PBMCs; type: cell-based; conditions: PBMC, read-out: IC50 on LPS-induced production of TNF-α
Summary of the method: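 Purchased human PBMCs (1 × 10⁶/well) in RPMI-1640 with 10% FBS and 2 mM L-glutamine were stimulated with LPS in the presence of test compound. TNF-α production was measured.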

[3] = system: LPS-induced RAW264.7 cells; assay: Inflammatory mediators in LPS-induced RAW264.7 cells; type: cell-based, murine
Summary of the method: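 RAW264.7 cells in DMEM with 10% FBS at 37 °C and 5% CO₂ were given test compound (100, 30, 10 μM) with LPS (1 μg/mL). Cells were lysed after 3 h for SYBR Green RT-PCR (ΔΔCt). Supernatants were kept for TNF-α and IL-6 ELISA and NO measurement.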

RAW264.7 cells [4] = assay: Cytotoxicity on RAW264.7 cells; type: cell-based, murine; conditions: 24 h, CCK8
[5] = system: IMQ-induced murine psoriasis; assay: IMQ-induced murine psoriatic skin lesions; type: in vivo, BALB/c mice
Summary of the method: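 Female BALB/c mice (6–8 weeks, 20–22 g), dorsal skin shaved, got 62.5 mg daily of […] IMQ cream topically for 7 days; groups (n = 7) were normal, IMQ only, and IMQ plus 5% test compound cream. PASI scored blind by 3 investigators. Read-outs: skin cAMP-specific PDE activity normalised to total protein, Ki-67 immunohistochemistry, serum Luminex 17-plex, skin RT-PCR (ΔΔCt), and skin-cell flow cytometry after collagenase IV digestion. Mean ± SEM.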

[6] = Arctigenin concentration in inflamed skin tissues; type: in vivo, mice; conditions: topical application
PDE4 = assay: Enzymatic activity of cAMP-specific PDE4 in RAW264.7 cells; type: cell-based, murine; conditions: RAW264.7 and LPS-stimulated RAW264.7 cells
[7] = cited from earlier work

C=C[C@@]1(C)CC(=O)[C@]2(O)[C@@]3(C)[C@@H](O)CCC(C)(C)[C@@H]3[C@H](O)[C@H](OC(C)=O)[C@@]2(C)O1 [forskolin, reference compound]
effect on arctigenin-induced phosphorylation of CREB (RAW264.7 cells [1]; 15 min): further enhance the effects of arctigenin on promoting the phosphorylation of CREB

COc1cc(C[C@H]2C(=O)OC[C@@H]2Cc2ccc(OC)c(OC)c2)ccc1O [Arctigenin]
IC50 (PDE4D catalytic domain): 3.76 ± 0.28 µM | inhibition on PDK1 (PDK1): negligible | IC50 [2]: 35.2 ± 6.01 µM | production of TNF-α and IL-6 ([3]; 100, 30, and 10 μM, LPS 24 h, ELISA, dose-dependent): reduce the production of TNF-α and IL-6 | mRNA expression level of TNF-α and IL-6 ([3]; LPS 3 h, RT-PCR): decreased the mRNA expression level | iNOS and COX-2 mRNA ([3]; concentration-dependent): downregulated | cytotoxicity (RAW264.7 cells [4]): not associated with the cytotoxicity | phosphorylation of CREB (RAW264.7 cells [1]; 15 min, western blot): led to the phosphorylation of CREB | intracellular cAMP (RAW264.7 cells [1]; 30 min, concentration-dependent): significant elevation of intracellular cAMP | serum IL-10 ([5]; Luminex assay): promote the secretion of IL-10 | serum inflammatory cytokines ([5]; Luminex assay): reduce the production of inflammatory cytokines | CCR6 and CXCR3 on CD45+ leukocytes ([5]; flow cytometry): suppressed the protein expression of CCR6 and CXCR3 | skin myeloid cells, macrophages, neutrophils, DCs ([5]; flow cytometry): decreased when treated with arctigenin | skin-infiltrated leukocytes, APCs, T cells, γδT cells ([5]; flow cytometry): reduced upon arctigenin treatment | expression of chemokines in inflamed skins ([5]; gene expression): suppress the expression of chemokines | expression of inflammatory cytokines in inflamed tissues ([5]; mRNA level): extensively attenuated | Ki-67 positive staining in the epidermis ([5]; topical 5% arctigenin cream): reduced | activity of cAMP-specific PDEs in skins ([5]; topical 5% arctigenin cream): obviously reversed | cumulative PASI scores ([5]; topical 5% arctigenin cream): decreased the cumulative PASI scores | skin level of cAMP ([5]; topical 5% arctigenin cream): upregulate the skin level of cAMP | splenomegaly (spleen index) ([5]; topical 5% arctigenin cream): ameliorate the concomitant splenomegaly | epidermal thickening ([5]; topical 5% arctigenin cream, H&E): dramatically improved the epidermal thickening | body weight loss ([5]; topical 5% arctigenin cream, daily): significantly reversed the body weight loss | therapeutic effect, topical vs oral ([5]; topical 5% cream vs oral 100 mg/kg): better therapeutic effect | phosphorylation of CREB in skins ([5]; western blot): promote the phosphorylation of CREB | concentration in the inflamed skin tissues [6]: 29.67 ± 15.42 μg/g skin samples | enzymatic activity of PDE4 in cells (PDE4): inhibit the enzymatic activity of PDE4 in the concentration-dependent manner | plasma concentration ([7]; oral administration, several animal species, ref [4], [35]): undetectable | tissue accumulation in brain ([7]; ref [34]): lower than that in intestine, liver, kidney, lung, and heart

O=S(=O)(NCCNC/C=C/c1ccc(Br)cc1)c1cccc2cnccc12 [H89, reference compound]
effect on arctigenin-induced phosphorylation of CREB (RAW264.7 cells [1]; 15 min): obviously blocked the effects of arctigenin on phosphorylation of CREB

— paper PMC8463927 (Journal of Advanced Research, 2021)
